# The list is not random: actives were taken first. Their share in the collection is about 2%.
# dFosB act: enhances mouse delta FosB homodimer DNA binding | P13346 | purified delta FosB, TAMRA-CDK5 oligo fluorescence polarization; percent of positive-control signal above neutral wells | activation, % at 25 µM | 0.99% of 340,000 active | AID 493131;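 active means mean activation above about 17%, with every replicate also reaching it, limit read from the data, passing the limit was not always enough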
# C2C12 statin: protects C2C12 myotubes from simvastatin toxicity | ATP luminescence, 48 h; scaled: DMSO 0, geranylgeraniol control 100 | rescue of ATP level, % at 7.49 µM | 0.78% of 330,000 active | AID 602340;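 active means mean ATP rescue above about 67%, or every replicate alone reaching that limit, limit read from the data, passing the limit was not always enough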;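 further: myotubes were challenged with 10 µM simvastatin during compound exposure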
# CDK5 inh: inhibitors of human CDK5/p35 kinase | Recombinant CDK5/p35, ADP-Glo luminescence, 60 min | inhibition, % at 10 µM | 0.01% of 330,000 active | AID 488839;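 active means highest replicate inhibition of at least 50% and at least 75% of replicates reaching 50%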
# Target sequence (Q00535 whole entry, looked up): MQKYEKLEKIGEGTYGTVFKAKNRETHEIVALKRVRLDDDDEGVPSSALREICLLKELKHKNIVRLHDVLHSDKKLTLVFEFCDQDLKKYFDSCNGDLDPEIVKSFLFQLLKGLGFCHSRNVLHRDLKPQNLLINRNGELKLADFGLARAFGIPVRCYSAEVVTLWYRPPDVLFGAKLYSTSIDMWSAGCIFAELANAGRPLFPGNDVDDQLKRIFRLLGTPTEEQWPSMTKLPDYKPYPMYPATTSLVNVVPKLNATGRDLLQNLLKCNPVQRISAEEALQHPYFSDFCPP
# Target sequence (Q15078 whole entry, looked up): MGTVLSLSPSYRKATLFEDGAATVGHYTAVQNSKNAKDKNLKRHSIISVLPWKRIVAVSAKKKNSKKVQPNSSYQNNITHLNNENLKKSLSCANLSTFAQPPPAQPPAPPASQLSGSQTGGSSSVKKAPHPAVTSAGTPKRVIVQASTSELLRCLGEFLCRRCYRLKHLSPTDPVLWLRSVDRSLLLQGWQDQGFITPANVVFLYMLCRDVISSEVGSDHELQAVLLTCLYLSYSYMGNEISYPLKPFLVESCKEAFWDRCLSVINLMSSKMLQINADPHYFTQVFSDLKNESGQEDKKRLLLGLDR
# CAL PDZ FP-1: blocks peptide binding to human CAL PDZ domain; purified CAL PDZ, TMR-peptide fluorescence polarization, 1 h; inhibition, % at 20 µM; 0.02% of 330,000 active; AID 504414;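 active means highest replicate inhibition of at least 40%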
#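 Material: tagged CAL PDZ domain; buffer or medium: 25 mM sodium phosphate pH 7.4, 150 mM NaCl, TCEP, IgG, Thesit; compound dosing: single point, 20 µM; schedule: 1 h incubation at room temperature before polarization reading; measured by: FP readout, S and P plane fluorescence; read-out basis: percent inhibition from loss of millipolarization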
# CAL PDZ FP-2: blocks peptide binding to the human CAL PDZ domain. Q9HD26. inhibition, % at 24.9 µM. AID 602252. purified CAL PDZ, TMR-peptide fluorescence polarization, 1 h. 0.92% of 300,000 active;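 active means mean inhibition of at least 30% with at least half of replicates also reaching 30%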
# S100A4 inh HTS: blocks human S100A4 binding to myosin IIA peptide. 0.14% of 360,000 active. inhibition, % at 10.7 µM. P26447. S100A4/TAMRA-MyoIIA peptide fluorescence polarization;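 active means mean inhibition of at least 70% across replicates, with every replicate also reaching that level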
#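 Test system: S100A4 monomer protein. Medium: HEPES buffer with Ca2+, pH 7.2. Reagent: fluorescent myosin IIA peptide, 5 nM. Compound dosing: single-point compound testing. Timing: 5 min between mix addition and reading. Benchmarks: DMSO neutral and TFP positive wells.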
# Numbers stand for hits; - = inactive; ? = inconclusive; . = not tested or not shown.
SMILES,dFosB act,C2C12 statin,CDK5 inh,CAL PDZ FP-1,CAL PDZ FP-2,S100A4 inh HTS
CC1CCc2c(sc3nc(CSc4nnnn4C)[nH]c(=O)c23)C1 (stereo unspecified),-,-,-,-,60,-
CC(C)(CSc1ccccn1)NS(=O)(=O)c1ccccc1,-,.,-,-,-,.
O=C(/C=C/c1ccc[nH]1)c1ccc(F)cc1,-,.,-,-,-,-
O=C(c1ccc2c(c1)OCO2)N1CC[C@@H]2[C@@H](CO)Nc3ccc(-c4ccc(F)cc4)cc3[C@@H]21,.,-,.,.,.,-
O=C(N/N=C1/CC2C=CCC12)c1cccs1 (stereo unspecified),-,.,-,-,42.0,-
Cc1ccc(C)c(NC(=O)Cc2coc3cc4c(cc23)CCC4)c1,-,.,-,-,-,.
COc1ccc(NC(=O)CCNC(=O)C2CCN(S(=O)(=O)c3ccc(OC)cc3)CC2)cc1,-,-,-,-,-,-
Cc1ccc(NC(=O)COc2ccc(/C=N/NC(=O)CSCc3ccccc3)cc2)cc1,-,-,-,-,.,.
C#CCOCCOCCOCCNc1nc(N2CCN(C(=O)[C@H]([C@@H](C)CC)n3cc([C@@H](N)Cc4ccc(O)cc4)nn3)CC2)nc(N2CCN(C(=O)[C@H](Cc3cc4ccccc4[nH]3)n3cc([C@@H](N)CC(C)C)nn3)CC2)n1,23,-,-,-,-,.
COCC(=O)N1C[C@@H](C)[C@@H](OC)CN(C)C(=O)c2cc(NC(=O)c3ccc(OC)cc3)ccc2OC[C@H]1C,.,-,.,.,.,-
COc1ccc(N2COC3c4cccc5cccc(c45)C32)cc1 (stereo unspecified),-,87.8,-,-,-,.
CCCC(O)C#Cc1cnc2c(c1)C(=O)N([C@H](C)CO)C[C@H](C)[C@H](CN(C)Cc1cccc(C(F)(F)F)c1)O2 (stereo partly specified),.,.,.,.,.,-
Cc1c(NC(=O)OC(C)C)sc(=S)n1C,-,-,-,-,-,-
O=C1CCN(Cc2ccccc2)C(=O)N1,-,-,-,-,-,-
O=C(NCCN1CCN(C(=O)c2ccccc2Cl)CC1)C(=O)NCc1ccccc1,-,-,-,-,48.0,-
Cc1nnsc1S(=O)c1ccc(Br)cc1 (stereo unspecified),-,?,-,-,-,-
CCOC(=O)c1ccc(-c2c(C(=O)OCC)oc3cc(O)c(CC)cc3c2=O)o1,-,100,-,-,-,.
O=C(C1=C(O)C(=O)N(CCCN2CCOCC2)C1c1ccccn1)c1cc2ccccc2o1 (stereo unspecified),-,73,-,-,-,.
CN1C(=O)C2(c3ccccc31)C1CCCC=C1C(C#N)=C(N)C2(C#N)C#N (stereo unspecified),-,154.9,-,-,.,.
Cc1ccc(C(=O)NCC(=O)NC2CCCCCC2)cc1,-,-,-,-,-,-
CNC[C@@H]1OCCCC[C@H](C)Oc2ccc(NS(C)(=O)=O)cc2C(=O)N([C@@H](C)CO)C[C@@H]1C,.,-,.,.,.,89
Clc1ccc(/C=N/c2c(-c3ccco3)nc3ccccn23)cc1,-,-,-,-,-,.
CN(C)CCN(C(=O)c1ccc2ccccc2c1)c1nc2ccc(Br)cc2s1,-,-,-,-,-,-
COc1ccc2c3c([nH]c2c1)[C@@H](CO)N(Cc1ccc(F)cc1)CC31CN(Cc2ccccn2)C1,.,.,.,.,.,-
COc1ccc(S(=O)(=O)N2CCC(C(=O)NCCC(=O)Nc3cccc(Cl)c3)CC2)cc1,-,-,-,-,41,-
SMILES,dFosB act,C2C12 statin,CDK5 inh,CAL PDZ FP-1,CAL PDZ FP-2,S100A4 inh HTS
COc1cccc(N/C=C/C(=O)c2ccc(Br)cc2)c1,-,-,-,-,-,.
O=C(c1cccnc1)N1C[C@@H]2[C@H](c3ccccc31)[C@@H](CO)N2C(=O)Nc1ccccc1Cl,.,-,.,.,.,-
O=C(CSc1nnc(CNC(=O)c2ccccc2F)o1)NCc1ccco1,-,-,-,-,62,-
Cc1ccc(S(=O)(=O)Nc2ccc(NC(=O)c3cccs3)cc2)cc1,-,.,-,-,.,-
C#CCOCCOCCOCCNc1nc(N2CCN(C(=O)[C@H](CCCCN)n3cc([C@@H](N)C(C)CC)nn3)CC2)nc(N2CCN(C(=O)[C@H](Cc3cc4ccccc4[nH]3)n3cc([C@@H](N)C(C)CC)nn3)CC2)n1 (stereo partly specified),63,-,-,-,-,.
COc1cc(/C=N/N=C(/N)c2nonc2N)cc(Br)c1OCc1cccc(C)c1,-,-,-,-,-,.
Cn1c(=O)n(C)c2cc(NC(=O)c3ccccc3NS(C)(=O)=O)ccc21,-,-,-,-,80.4,-
Cc1cc(C(=O)N2CCCC(CCC(=O)N3CCN(c4ccccn4)CC3)C2)c(C)o1 (stereo unspecified),-,-,-,-,45.2,-
O=C(CCN1CCCCO1)N1CCCC(Nc2ccc(F)c(F)c2)C1 (stereo unspecified),-,-,-,-,-,-
COC(=O)C(NC(C)=O)(Nc1sc2c(c1C(N)=O)CCCC2)C(F)(F)F (stereo unspecified),-,-,-,-,-,-
O=C(/C=C/c1c(F)cccc1Cl)c1ccc(F)cc1,-,128.8,-,-,-,.
CN(C)c1ccc(/C=C/c2ccc3ccccc3n2)cc1,-,-,-,-,100,-
Cc1cccc(C)c1NC(=O)Cn1nnc(C(=O)Nc2ccc(F)cc2F)c1N,46,-,-,-,-,-
CCCCCCCCCCCCCCCC[n+]1ccccc1,-,-,-,-,-,-
O=C(CN1CCN(CCOCCO)CC1)N1c2ccccc2Sc2ccc(Cl)cc21,-,108,-,.,-,.
CCCC(=O)Nc1ccc2c(c1)nc(CN1CCN(C(=O)OCC)CC1)n2C,-,-,-,-,-,-
CCOc1ccc(CCNC(=O)C2CCCN(c3ncnc4c3nc3n4CCCCC3)C2)cc1 (stereo unspecified),-,76,-,-,-,-
COc1ccc(OCC(=O)Nc2ccc3c(c2)nc(CN2CCCC2)n3C)cc1,-,-,-,-,58,.
COC(=O)COc1nc(C)c2c(c1C#N)CC(C)(C)OC2,-,-,-,-,-,.
Cc1cccc(-c2ccc([C@H]3[C@H]4CN(S(=O)(=O)c5ccccc5C)CCCCN4[C@H]3CO)cc2)c1,.,.,.,.,.,-
COc1ccc(S(=O)(=O)N2CCN(c3ccc4nnc(-c5ccccc5)n4n3)CC2)cc1,-,111,-,-,.,-
C=CCOc1cccc(C2C(C(=O)c3ccc(C)o3)=C(O)C(=O)N2Cc2ccncc2)c1 (stereo unspecified),-,110,-,-,-,.
CN(C)C(CNC(=O)NC1CCCCC1)c1cccnc1 (stereo unspecified),-,107,-,-,-,.
Oc1ccc(/C=C/c2ccc3ccccc3n2)cc1,-,-,-,-,69,-
COc1ccc(NC(=O)C2CCCN(S(=O)(=O)c3ccc4[nH]c(=O)ccc4c3)C2)cc1OC (stereo unspecified),-,-,-,-,-,-
O=S(=O)(c1cc(C(F)(F)F)ccc1Cl)N1CCN(c2ncnc3ccccc23)CC1,-,.,-,-,61.8,-
CCN(CC)CCN1C(=O)C(=O)/C(=C(/O)c2c(C)[nH]c(C(=O)OC)c2C)C1c1cccnc1 (stereo unspecified),-,-,-,-,44,-
